Where a name gives a salt, the structure may show the parent alone. Calls of active or inactive are those of the source. The rule behind the calls is not given here.
Assays:
T47D = experiment: Cytotoxicity against human T47D cells after 72 hrs by cell counting kit-8 analysis; format: functional, cell-based
Procedure, shortened: (§1)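 Cells seeded at 2×10^5 or 1×10^5 per well, grown overnight in medium with 10% FBS at 37 °C, 5% CO₂, then FBS-starved 4 h. Graded compound concentrations given for 72 h. CCK-8 then added for 4 h and absorbance read at 450 nm. IC50 from a four-parameter logistic fit; mean ± S.D. of three experiments, each in triplicate.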

[1] = molecular target: DNA topoisomerase 2-alpha (Homo sapiens) (UniProt P11388); experiment: Inhibition of human DNA topoisomerase 2 alpha-mediated DNA relaxation at 20 uM incubated for 30 mins using pBR322 DNA substrate by ethidium bromide dye-based agarose gel electrophoresis relative to control etoposide
Chain of DNA topoisomerase 2-alpha (Homo sapiens) (P11388 whole entry): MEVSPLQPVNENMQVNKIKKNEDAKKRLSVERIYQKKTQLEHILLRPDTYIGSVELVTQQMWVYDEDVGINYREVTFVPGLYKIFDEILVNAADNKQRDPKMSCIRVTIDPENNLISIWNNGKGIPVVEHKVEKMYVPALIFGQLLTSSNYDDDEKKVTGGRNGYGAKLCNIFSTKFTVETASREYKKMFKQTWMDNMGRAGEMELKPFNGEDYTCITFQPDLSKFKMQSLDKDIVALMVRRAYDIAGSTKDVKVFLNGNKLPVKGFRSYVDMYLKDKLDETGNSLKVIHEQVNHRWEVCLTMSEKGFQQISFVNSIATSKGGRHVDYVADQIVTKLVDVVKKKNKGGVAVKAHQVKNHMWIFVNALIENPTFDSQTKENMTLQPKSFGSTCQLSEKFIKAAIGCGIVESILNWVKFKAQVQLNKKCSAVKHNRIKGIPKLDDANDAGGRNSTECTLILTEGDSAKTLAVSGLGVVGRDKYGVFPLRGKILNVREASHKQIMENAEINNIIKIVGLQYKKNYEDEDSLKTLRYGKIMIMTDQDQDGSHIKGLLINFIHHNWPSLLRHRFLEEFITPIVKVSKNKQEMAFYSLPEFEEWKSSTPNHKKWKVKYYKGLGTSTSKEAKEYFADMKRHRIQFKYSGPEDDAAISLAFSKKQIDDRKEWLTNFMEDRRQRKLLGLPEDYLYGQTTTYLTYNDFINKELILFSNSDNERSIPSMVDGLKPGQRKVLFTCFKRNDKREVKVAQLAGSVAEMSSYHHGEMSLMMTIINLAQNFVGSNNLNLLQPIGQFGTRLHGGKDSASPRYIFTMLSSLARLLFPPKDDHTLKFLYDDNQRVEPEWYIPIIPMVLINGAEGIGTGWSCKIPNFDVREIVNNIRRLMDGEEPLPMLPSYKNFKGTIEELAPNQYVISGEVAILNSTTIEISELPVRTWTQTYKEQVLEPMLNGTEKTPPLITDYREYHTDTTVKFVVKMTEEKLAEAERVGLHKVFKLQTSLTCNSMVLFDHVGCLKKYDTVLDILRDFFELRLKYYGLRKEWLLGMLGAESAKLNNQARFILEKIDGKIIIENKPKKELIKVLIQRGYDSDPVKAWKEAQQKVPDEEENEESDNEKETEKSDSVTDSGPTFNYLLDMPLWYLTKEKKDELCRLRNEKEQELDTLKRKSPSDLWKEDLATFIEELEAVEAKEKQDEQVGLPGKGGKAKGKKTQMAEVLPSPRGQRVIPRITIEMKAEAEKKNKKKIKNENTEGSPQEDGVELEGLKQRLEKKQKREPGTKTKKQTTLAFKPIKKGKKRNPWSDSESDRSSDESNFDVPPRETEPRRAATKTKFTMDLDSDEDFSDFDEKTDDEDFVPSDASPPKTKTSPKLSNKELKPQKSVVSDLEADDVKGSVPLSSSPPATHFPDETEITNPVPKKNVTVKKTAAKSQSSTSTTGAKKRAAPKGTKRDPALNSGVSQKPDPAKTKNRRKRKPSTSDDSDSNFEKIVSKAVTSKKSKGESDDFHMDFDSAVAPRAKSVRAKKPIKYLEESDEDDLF
Procedure, shortened: (§2)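 Stopped with EDTA and run on 1% agarose/TAE at 25 V for 4 h. EtBr-stained; supercoiled DNA quantified as % inhibition. Relative values are the ratio to the etoposide control.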

Sus scrofa [2] = species on record: Sus scrofa; experiment: Inhibition of porcine brain tubulin polymerization at 10 uM after 61 mins by spectroscopic analysis
Procedure, shortened: (§3)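 Porcine brain tubulin at 1.5 mg/mL final in cold PEM buffer (80 mM Na-PIPES pH 6.9, 1 mM MgCl₂, 30% glycerol, 1 mM EGTA) with 1 mM GTP. Compounds were dissolved in DMSO and diluted in PEM. They were pre-warmed 2 min at 37 °C before tubulin was added. DMSO vehicle and paclitaxel controls. A340 was read each minute for 61 min at 37 °C.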

Sus scrofa [3] = species on record: Sus scrofa; experiment: Induction of porcine brain tubulin polymerization at 10 uM after 61 mins by spectroscopic analysis; procedure, shortened: as §3
HCT-15 = experiment: Cytotoxicity against human HCT15 cells after 72 hrs by cell counting kit-8 analysis; format: functional, cell-based; settings: HCT-15, 72 h; procedure, shortened: as §1
MCF-10A = experiment: Cytotoxicity against human MCF10A cells after 72 hrs by cell counting kit-8 analysis; format: cell-based; procedure, shortened: as §1
[4] = molecular target: DNA topoisomerase 2-alpha (Homo sapiens) (UniProt P11388); experiment: Inhibition of human DNA topoisomerase 2 alpha-mediated DNA relaxation at 100 uM incubated for 30 mins using pBR322 DNA substrate by ethidium bromide dye-based agarose gel electrophoresis; procedure, shortened: as §2
[5] = molecular target: DNA topoisomerase 2-alpha (Homo sapiens) (UniProt P11388); experiment: Inhibition of human DNA topoisomerase 2 alpha-mediated DNA relaxation at 20 uM incubated for 30 mins using pBR322 DNA substrate by ethidium bromide dye-based agarose gel electrophoresis; procedure, shortened: as §2
[6] = molecular target: DNA topoisomerase 2-alpha (Homo sapiens) (UniProt P11388); experiment: Inhibition of human DNA topoisomerase 2 alpha-mediated DNA relaxation at 100 uM incubated for 30 mins using pBR322 DNA substrate by ethidium bromide dye-based agarose gel electrophoresis relative to control etoposide; procedure, shortened: as §2
[7] = molecular target: T1, DNA topoisomerase 1 (Homo sapiens) (UniProt P11387); experiment: Inhibition of human recombinant DNA topoisomerase 1-mediated DNA relaxation at 100 uM incubated for 30 mins using pBR322 DNA substrate by ethidium bromide dye-based agarose gel electrophoresis
T1 sequence (whole entry): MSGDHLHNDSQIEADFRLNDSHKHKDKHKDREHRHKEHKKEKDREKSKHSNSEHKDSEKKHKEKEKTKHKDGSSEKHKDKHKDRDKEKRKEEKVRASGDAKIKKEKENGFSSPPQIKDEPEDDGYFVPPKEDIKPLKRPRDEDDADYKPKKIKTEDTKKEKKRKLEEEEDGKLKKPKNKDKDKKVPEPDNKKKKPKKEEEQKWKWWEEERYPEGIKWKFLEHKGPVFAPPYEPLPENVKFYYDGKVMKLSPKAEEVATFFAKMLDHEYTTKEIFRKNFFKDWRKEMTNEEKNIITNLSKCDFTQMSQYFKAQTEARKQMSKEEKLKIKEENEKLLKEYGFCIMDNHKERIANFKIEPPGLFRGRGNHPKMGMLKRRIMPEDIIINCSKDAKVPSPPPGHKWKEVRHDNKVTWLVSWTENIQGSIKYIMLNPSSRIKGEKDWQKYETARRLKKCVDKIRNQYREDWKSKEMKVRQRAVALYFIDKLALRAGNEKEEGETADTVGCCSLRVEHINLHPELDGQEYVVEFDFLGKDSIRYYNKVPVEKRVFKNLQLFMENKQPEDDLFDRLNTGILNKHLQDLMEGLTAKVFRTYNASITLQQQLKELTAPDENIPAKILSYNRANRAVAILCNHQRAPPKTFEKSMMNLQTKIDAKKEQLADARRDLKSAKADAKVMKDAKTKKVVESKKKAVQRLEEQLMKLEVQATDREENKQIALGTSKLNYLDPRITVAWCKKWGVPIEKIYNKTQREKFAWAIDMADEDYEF
Procedure, shortened: (§4)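 pBR322 (100 ng) with recombinant human topo I (0.4 units) in 10 mM Tris-HCl pH 7.9, 150 mM NaCl, 0.1% BSA, 1 mM spermidine, 5% glycerol, 30 min at 37 °C. Stopped with sarcosyl/glycerol/dye and run on 1% agarose/TAE at 15 V for 7 h. EtBr-stained; supercoiled DNA quantified as % inhibition. Relative values are the ratio to the camptothecin control.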

[8] = molecular target: T1, DNA topoisomerase 1 (Homo sapiens); experiment: Inhibition of human recombinant DNA topoisomerase 1-mediated DNA relaxation at 100 uM incubated for 30 mins using pBR322 DNA substrate by ethidium bromide dye-based agarose gel electrophoresis relative to control camptothecin; procedure, shortened: as §4
[9] = molecular target: T1, DNA topoisomerase 1 (Homo sapiens); experiment: Inhibition of human recombinant DNA topoisomerase 1-mediated DNA relaxation at 20 uM incubated for 30 mins using pBR322 DNA substrate by ethidium bromide dye-based agarose gel electrophoresis relative to control camptothecin; procedure, shortened: as §4
[10] = molecular target: T1, DNA topoisomerase 1 (Homo sapiens); experiment: Inhibition of human recombinant DNA topoisomerase 1-mediated DNA relaxation at 20 uM incubated for 30 mins using pBR322 DNA substrate by ethidium bromide dye-based agarose gel electrophoresis; procedure, shortened: as §4
DU-145 = experiment: Cytotoxicity against human DU145 cells after 72 hrs by cell counting kit-8 analysis; format: functional, cell-based; settings: DU-145, 72 h; procedure, shortened: as §1

SMILES | Ratio [1] | inhibition (Sus scrofa [2]) | Tubulin polymerization induction (Sus scrofa [3]) | inhibition [4] [%] | inhibition [5] [%] | Ratio [6] | inhibition [7] [%] | Ratio [8] | Ratio [9] | inhibition [10] [%] | Activity (Sus scrofa [3]) | IC50 (T47D) [nM] | IC50 (HCT-15) [nM] | IC50 (MCF-10A) [nM] | IC50 (DU-145) [nM]
COc1cc(OC)cc(-c2cc3ccccc3c(-c3cccc(O)c3)n2)c1 | 0.9 | inactive | inactive | 37.3 | 30.9 | 0.59 | 0 | 0 |  |  |  | 760 | 840 | 6770 | 
COc1cc(OC)cc(-c2cc3ccc(N(C)C)cc3c(-c3cccc(N)c3)n2)c1 |  | inactive | inactive | 2.5 |  | 0.04 | 73.1 | 1.12 | 2.5 | 71.5 |  | 3590 | 2530 | 42000 | 
CC(=O)O[C@H]1C(=O)[C@@]2(C)[C@H]([C@H](OC(=O)c3ccccc3)[C@]3(O)C[C@H](OC(=O)[C@H](O)[C@@H](NC(=O)c4ccccc4)c4ccccc4)C(C)=C1C3(C)C)[C@]1(OC(C)=O)CO[C@@H]1C[C@@H]2O |  |  |  |  |  |  |  |  |  |  | Active |  |  |  | 
COc1ccc(-c2cc3ccccc3c(-c3cccc(N)c3)n2)cc1 |  |  |  | 7.7 |  | 0.12 | 0 | 0 |  |  |  | 950 | 2350 | 18800 | 
COc1ccc(-c2cc3ccccc3c(-c3cccc(O)c3)n2)cc1 | 0 |  |  | 84.3 | 0 | 1.07 | 9.4 | 0.12 |  |  |  | 580 | 1200 | 7830 | 5360
COc1ccc(-c2cc3cc(C)ccc3c(-c3cccc(OCCN(C)C)c3)n2)c(C)c1 | 0.35 |  |  | 49.6 | 13.2 | 0.81 | 3.7 | 0.05 |  |  |  | 600 | 2200 | 6350 | 
COc1cc(OC)cc(-c2cc3ccccc3c(-c3ccc(O)cc3)n2)c1 | 1.17 | inactive | inactive | 51.2 | 40 | 0.82 | 0 | 0 |  |  |  | 780 | 2780 | 7280 | 
COc1ccc(/C=C\c2cc(OC)c(OC)c(OC)c2)cc1O |  | 100% |  |  |  |  |  |  |  |  |  |  |  |  | 
COc1ccc(-c2cc3cc(C)ccc3c(-c3cccc(OCCCN(C)C)c3)n2)c(C)c1 | 0.28 |  |  | 40.9 | 10.5 | 0.67 | 39.3 | 0.6 | 0 | 0 |  | 290 | 870 | 6070 | 
COc1ccc(-c2cc3ccccc3c(-c3ccc(OC)cc3)n2)cc1 |  |  |  | 7.4 |  | 0.11 | 0 | 0 |  |  |  | 850 | 2790 | > 50000 | 
COc1ccc(-c2cc3ccccc3c(-c3cccc(OC)c3)n2)cc1 |  |  |  | 0 |  | 0 | 43.2 | 0.58 | 0 | 0 |  | 860 | 1300 | > 50000 | > 50000
COc1ccc(-c2cc3ccccc3c(-c3cccc(OCCCN(C)C)c3)n2)cc1 |  |  |  | 20.2 |  | 0.32 | 47.9 | 0.81 | 0.38 | 12.1 |  | 160 | 1750 | 10200 | 
COc1cccc2c1C(=O)c1c(O)c3c(c(O)c1C2=O)C[C@@](O)(C(=O)CO)C[C@@H]3O[C@H]1C[C@H](N)[C@H](O)[C@H](C)O1 [DOXORUBICIN HYDROCHLORIDE] |  |  |  |  |  |  |  |  |  |  |  |  |  | 930 | 
COc1ccc(-c2cc3ccccc3c(-c3ccc(O)cc3)n2)cc1 |  |  |  | 0 |  | 0 | 6.7 | 0.09 |  |  |  | 1220 | > 50000 | > 50000 | > 50000
COc1cc(OC)cc(-c2cc3cc(OC)c(OC)cc3c(-c3cccc(O)c3)n2)c1 |  |  |  | 0 |  | 0 | 4.6 | 0.06 |  |  |  | 3920 | 540 | 5900 | 8120
COc1cc(OC)cc(-c2cc3ccccc3c(-c3cccc(OC)c3)n2)c1 |  |  |  | 16.7 |  | 0.26 | 0 | 0 |  |  |  | 1120 | 1170 | > 50000 | 

Now from value to compound, other results behind:

Ratio [1] | inhibition (Sus scrofa [2]) | Tubulin polymerization induction (Sus scrofa [3]) | inhibition [4] [%] | inhibition [5] [%] | Ratio [6] | inhibition [7] [%] | Ratio [8] | Ratio [9] | inhibition [10] [%] | Activity (Sus scrofa [3]) | SMILES | IC50 (T47D) [nM] | IC50 (HCT-15) [nM] | IC50 (MCF-10A) [nM] | IC50 (DU-145) [nM]
0.01 |  |  | 34.5 | 0.4 | 0.38 | 1.7 | 0.03 |  |  |  | COc1ccc(-c2cc3cc(C)ccc3c(-c3cccc(O)c3)n2)cc1OC | 4340 | 370 | 13500 | 6510
 |  |  | 0 |  | 0 | 2.3 | 0.04 |  |  |  | COc1ccc(-c2nc(-c3ccc(OC)c(OC)c3)cc3cc(C)ccc23)cc1 | 3340 | 28700 | > 50000 | > 50000
 |  |  | 23.6 |  | 0.37 | 0 | 0 |  |  |  | COc1cc(OC)cc(-c2cc3ccccc3c(-c3cccc(N)c3)n2)c1 | 980 | 4080 | > 50000 | 
0 |  |  | 36.5 | 0 | 0.4 | 0.3 | 0.005 |  |  |  | COc1ccc(-c2cc3cc(C)ccc3c(-c3ccc(O)cc3)n2)cc1OC | 4420 | 2520 | 18100 | 5980
 |  |  | 0 |  | 0 | 2.9 | 0.05 |  |  |  | COc1cccc(-c2nc(-c3ccc(OC)c(OC)c3)cc3cc(C)ccc23)c1 | 7860 | 1840 | > 50000 | > 50000
0.41 |  |  | 75.8 | 15.3 | 1.24 | 79.6 | 1.22 | 0 | 0 |  | COc1ccc(-c2cc3cc(C)ccc3c(-c3ccc(OCCN(C)C)cc3)n2)cc1OC | 2330 | 970 | 5310 | 
 |  |  | 6.9 |  | 0.11 | 7.2 | 0.11 |  |  |  | COc1ccc(-c2cc3cc(C)ccc3c(-c3cccc(N)c3)n2)cc1OC | 450 | 2700 | 5600 | 
